From ChEMBL document CHEMBL3621107, “Ring fusion strategy for synthesis and lead optimization of sulfur-substituted anthra[1,2-c][1,2,5]thiadiazole-6,11-dione derivatives as promising scaffold of antitumor agents” (Eur J Med Chem, 2015)

Key:
Malme-3M = assay: Cytotoxicity against human MALME-3M cells assessed as cell growth at 10 uM after 48 hrs by SRB assay relative to control; assay type: functional; conditions: read-out: Activity
Outline: (§1)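 First-stage NCI-60 screen by the NCI Developmental Therapeutics Program. Each compound was tested once at a single concentration of 10 μM against the 60-cell-line panel. Growth percentage was reported for each cell line.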

M14 = assay: Cytotoxicity against human M14 cells assessed as cell growth at 10 uM after 48 hrs by SRB assay relative to control; assay type: functional; conditions: M14, 48 h, read-out: Activity; outline: as §1
UACC-62 = assay: Cytotoxicity against human UACC62 cells assessed as cell growth at 10 uM after 48 hrs by SRB assay relative to control; assay type: functional; conditions: UACC-62, 48 h, read-out: Activity
Outline: (§2)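 NCI-60 one-dose screen run by NCI DTP: each cell line exposed to a single 10 µM dose, and percentage growth recorded against untreated growth.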

OVCAR-3 = assay: Cytotoxicity against human OVCAR3 cells assessed as cell growth at 10 uM after 48 hrs by SRB assay relative to control; assay type: functional; conditions: OVCAR-3, 48 h, read-out: Activity
Outline: (§3)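 First-stage NCI DTP one-dose screen against the 60 human tumour cell line panel. Compounds were tested at a single 10 μM level, and results are given as growth percentage.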

SK-OV-3 = assay: Cytotoxicity against human SKOV3 cells assessed as cell growth at 10 uM after 48 hrs by SRB assay relative to control; assay type: functional; conditions: SK-OV-3, 48 h, read-out: Activity; outline: as §3
786-0 = assay: Cytotoxicity against human 786-0 cells assessed as cell growth at 10 uM after 48 hrs by SRB assay relative to control; assay type: functional; conditions: 786-0, 48 h, read-out: Activity; outline: as §1
A498 = assay: Cytotoxicity against human A498 cells assessed as cell growth at 10 uM after 48 hrs by SRB assay relative to control; assay type: functional; conditions: A498, 48 h, read-out: Activity; outline: as §1
SN12C = assay: Cytotoxicity against human SN12C cells assessed as cell growth at 10 uM after 48 hrs by SRB assay relative to control; assay type: functional; conditions: read-out: Activity; outline: as §3
TK-10 = assay: Cytotoxicity against human TK10 cells assessed as cell growth at 10 uM after 48 hrs by SRB assay relative to control; assay type: functional; conditions: TK-10, 48 h, read-out: Activity; outline: as §2
PC-3 [1] = assay: Cytotoxicity against human PC3 cells assessed as cell growth at 10 uM after 48 hrs by SRB assay relative to control; assay type: functional; conditions: PC-3, 48 h, read-out: Activity; outline: as §3
BT-549 = assay: Cytotoxicity against human BT549 cells assessed as cell growth at 10 uM after 48 hrs by SRB assay relative to control; assay type: functional; conditions: BT-549, 48 h, read-out: Activity; outline: as §1
T47D = assay: Cytotoxicity against human T47D cells assessed as cell growth at 10 uM after 48 hrs by SRB assay relative to control; assay type: functional; conditions: read-out: Activity; outline: as §2
MDA-MB-468 = assay: Cytotoxicity against human MDA-MB-468 cells assessed as cell growth at 10 uM after 48 hrs by SRB assay relative to control; assay type: functional; conditions: MDA-MB-468, 48 h, read-out: Activity; outline: as §3
PC-3 [2] = assay: Cytotoxicity against human PC3 cells after 48 hrs by SRB assay; assay type: functional, cell-based; conditions: PC-3, 48 h
Outline: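 Second-stage NCI-60 panel run by the NCI Developmental Therapeutics Program, covering nine tumour subpanels. Five concentrations were tested: 0.01, 0.1, 1, 10 and 100 μM. Percentage growth at each level was plotted against log10 drug concentration. GI50, TGI and LC50 were read from these dose-response curves. Subpanel MID values were divided into the full-panel MID to give selectivity ratios.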

DU-145 = assay: Cytotoxicity against human DU145 cells after 72 hrs by MTT assay; assay type: functional, cell-based; conditions: for IC50: DU-145, 72 h
Outline: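 DU-145 cells grown in RPMI-1640 with 5% heat-inactivated fetal calf serum at 37 °C, 5% CO2. About 2×10^3 cells per well were seeded and incubated for 24 h. Compounds were dissolved in DMSO freshly and diluted into medium (vehicle 0.1% DMSO), then cells were exposed for 72 h. MTT was added for 3 h at 37 °C and absorbance read at 570 nm.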

HL-60(TB) = assay: Cytotoxicity against human HL-60(TB) cells assessed as cell growth at 10 uM after 48 hrs by SRB assay relative to control; assay type: functional; conditions: HL-60, 48 h, read-out: Activity
Outline: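 NCI Developmental Therapeutics Program 60-cell-line screen, first stage: a single dose of 10 μM against the panel, reported as percentage growth.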

K562 = assay: Cytotoxicity against human K562 cells assessed as cell growth at 10 uM after 48 hrs by SRB assay relative to control; assay type: functional; conditions: K562, 48 h, read-out: Activity; outline: as §1
MOLT-4 = assay: Cytotoxicity against human MOLT4 cells assessed as cell growth at 10 uM after 48 hrs by SRB assay relative to control; assay type: functional; conditions: MOLT-4, 48 h, read-out: Activity; outline: as §3
SR = assay: Cytotoxicity against human SR cells assessed as cell growth at 10 uM after 48 hrs by SRB assay relative to control; assay type: functional; conditions: read-out: Activity; outline: as §2
[3] = Cytotoxicity against human EKVX cells assessed as cell growth at 10 uM after 48 hrs by SRB assay relative to control; assay type: functional; conditions: read-out: Activity; outline: as §1
NCI-H23 = assay: Cytotoxicity against human NCI-H23 cells assessed as cell growth at 10 uM after 48 hrs by SRB assay relative to control; assay type: functional; conditions: NCI-H23, 48 h, read-out: Activity; outline: as §3
HCC 2998 = assay: Cytotoxicity against human HCC2998 cells assessed as cell growth at 10 uM after 48 hrs by SRB assay relative to control; assay type: functional; conditions: HCC 2998, 48 h, read-out: Activity; outline: as §1
SF-295 = assay: Cytotoxicity against human SF295 cells assessed as cell growth at 10 uM after 48 hrs by SRB assay relative to control; assay type: functional; conditions: SF-295, 48 h, read-out: Activity; outline: as §3
SNB-19 = assay: Cytotoxicity against human SNB19 cells assessed as cell growth at 10 uM after 48 hrs by SRB assay relative to control; assay type: functional; conditions: SNB-19, 48 h, read-out: Activity; outline: as §2
SNB-75 = assay: Cytotoxicity against human SNB75 cells assessed as cell growth at 10 uM after 48 hrs by SRB assay relative to control; assay type: functional; conditions: SNB-75, 48 h, read-out: Activity; outline: as §2
U-251 = assay: Cytotoxicity against human U251 cells assessed as cell growth at 10 uM after 48 hrs by SRB assay relative to control; assay type: functional; conditions: U-251, 48 h, read-out: Activity; outline: as §2
LOX IMVI = assay: Cytotoxicity against human LOXIMVI cells assessed as cell growth at 10 uM after 48 hrs by SRB assay relative to control; assay type: functional; conditions: read-out: Activity; outline: as §1
MDA-MB-435 = assay: Cytotoxicity against human MDA-MB-435 cells assessed as cell growth at 10 uM after 48 hrs by SRB assay relative to control; assay type: functional; conditions: MDA-MB-435, 48 h, read-out: Activity; outline: as §3
OVCAR-5 = assay: Cytotoxicity against human OVCAR5 cells assessed as cell growth at 10 uM after 48 hrs by SRB assay relative to control; assay type: functional; conditions: OVCAR-5, 48 h, read-out: Activity; outline: as §3
HT-29 = assay: Cytotoxicity against human HT-29 cells assessed as cell growth at 10 uM after 48 hrs by SRB assay relative to control; assay type: functional; conditions: HT-29, 48 h, read-out: Activity; outline: as §1

SMILES	growth at 10 µM (Malme-3M) [%]	growth at 10 µM (M14) [%]	growth at 10 µM (UACC-62) [%]	growth at 10 µM (OVCAR-3) [%]	growth at 10 µM (786-0) [%]	growth at 10 µM (SN12C) [%]	growth at 10 µM (TK-10) [%]	growth at 10 µM (PC-3 [1]) [%]	growth at 10 µM (BT-549) [%]	growth at 10 µM (T47D) [%]	growth at 10 µM (MDA-MB-468) [%]	IC50 (PC-3 [2]) [µM]	IC50 (DU-145) [µM]	growth at 10 µM (HL-60(TB)) [%]	growth at 10 µM (K562) [%]	growth at 10 µM (MOLT-4) [%]	growth at 10 µM (SR) [%]	growth at 10 µM [3] [%]	growth at 10 µM (NCI-H23) [%]	growth at 10 µM (HCC 2998) [%]	also measured
O=C1c2ccccc2C(=O)c2c1cc(Sc1ccccc1)c1nsnc21	106	106	86.3	96.7	110	96.6	143	87.3	105	93.2	87.3	> 15	> 15	83.9	52	31.1	86.4	97.8	79.2	111	growth at 10 µM (SK-OV-3): 106%; growth at 10 µM (A498): 95%; growth at 10 µM (SF-295): 106%; growth at 10 µM (SNB-19): 109%; growth at 10 µM (SNB-75): 96.1%; growth at 10 µM (U-251): 88.8%; growth at 10 µM (LOX IMVI): 42%
O=C1c2ccccc2C(=O)c2c1cc(SCc1ccccc1)c1nsnc21	80.8	86.5	43.1	25.3	92.6	66.1	130	38.4	96.2	-46.1	-85.3	> 15	6.35	70.3	10.5	-21	1.25	95	55.3	115	growth at 10 µM (MDA-MB-435): -48.3%; growth at 10 µM (SK-OV-3): 80.3%; growth at 10 µM (A498): 88.6%; growth at 10 µM (SF-295): 91.6%; growth at 10 µM (SNB-19): 94.3%; growth at 10 µM (SNB-75): 39.6%; growth at 10 µM (U-251): 30.5%; growth at 10 µM (LOX IMVI): 7.49%
O=C1c2ccccc2C(=O)c2c1cc(Sc1ccc(Cl)cc1)c1nsnc21	105	105	90.7	119	109	87	140	86.9	98.9	85	46.1	> 15	> 15	87.3	94.9	59.2	111	94.8	100	107	growth at 10 µM (MDA-MB-435): 107%; growth at 10 µM (SK-OV-3): 109%; growth at 10 µM (A498): 93%; growth at 10 µM (SF-295): 97.3%; growth at 10 µM (SNB-19): 105%; growth at 10 µM (SNB-75): 91.7%; growth at 10 µM (U-251): 104%; growth at 10 µM (LOX IMVI): 83.2%
CC(C)Sc1cc2c(c3nsnc13)C(=O)c1ccccc1C2=O	-86	-31.5	-57.1	-60.3	12.4	-28.6	30.3	-13.4	10.8	-24.4	-78.8	3.69	4.53	-41.2	-26.2	-54.6	-48	-6.58	-42.2	21	growth at 10 µM (MDA-MB-435): -79.3%; growth at 10 µM (OVCAR-5): -27.9%; Activity (DU-145): Dose-dependent effect; growth at 10 µM (HT-29): 48.1%; growth at 10 µM (SF-295): -16.6%; growth at 10 µM (SNB-19): 21.9%; growth at 10 µM (SNB-75): 9.12%; growth at 10 µM (U-251): -23.1%; growth at 10 µM (LOX IMVI): -21.6%
